Screens (PubChem BioAssay)
PfGluPho inh: PfG6PD (Plasmodium falciparum) enzyme inhibition. inhibition, % at 20 µM. 350,000 compounds, 0.78% hits. PfGluPho enzyme, NADPH resazurin-diaphorase fluorescence. AID 504690;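 active means inhibition reaching at least a set limit at 20 µM in the primary screen, cut at about 59% in these data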
A3G deaminase: inhibitors of human APOBEC3G DNA deaminase | 330,000 compounds, 0.28% hits | Q9HC16 | recombinant A3G, ssDNA deamination FAM/TAMRA fluorescence | inhibition, % at 20 µM;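 active means inhibition of at least 40% at 20 µM, with no more than 30% in the related APOBEC3A deaminase screen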
PfM18AAP inh-1: PfM18AAP enzyme inhibition; recombinant PfM18AAP, H-Glu-NHMec fluorogenic cleavage; inhibition, % at 7.35 µM; 290,000 compounds, 1.2% hits;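 active means inhibition above the campaign mean inhibition over all tested compounds plus 3 SD, cut at about 28% in these data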
APOBEC3A inh: inhibitors of human APOBEC3A DNA deaminase. AID 493011. inhibition, % at 20 µM. 330,000 compounds, 0.41% hits. recombinant A3A, FAM/TAMRA ssDNA deamination fluorescence. P31941;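 active means at least 40% inhibition at 20 µM here, with at most 30% in a related deaminase screen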
UBC9 SUMO inh: SUMOylation inhibition | P63279 | HTRF SUMOylation assay, SAE1/SAE2 + UBC9, in vitro | AID 2006 | 290,000 compounds, 0.36% hits | inhibition, % at 35 µM; in the data active means inhibition above about 50%, passing the limit was not always enough
Target sequence (P63279 whole entry, looked up): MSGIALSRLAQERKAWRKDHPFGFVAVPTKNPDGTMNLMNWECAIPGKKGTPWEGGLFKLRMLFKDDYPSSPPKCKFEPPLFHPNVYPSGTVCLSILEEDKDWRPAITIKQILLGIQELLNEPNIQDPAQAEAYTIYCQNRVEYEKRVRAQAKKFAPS
HKDC1 inhibitor: inhibitors of human hexokinase HKDC1; Q2TB90; 340,000 compounds, 0.16% hits; inhibition, % at 20 µM; AID 493160; recombinant HKDC1, G6PDH/diaphorase resazurin coupled fluorescence;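 active means inhibition above about 35% when tested at 20 µM, limit read from the data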
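Test system: recombinant HKDC1 (HK5) hexokinase enzyme, produced in-house / Doses: 20 µM test compound, 1% DMSO / Timing: 90 min, room temperature / Detection: G6PDH/diaphorase-coupled fluorescence, 1 mM NADP, 100 µM resazurin, 525/613 nm / Control set: DMSO wells with and without enzyme mix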
PfM18AAP inh-2: PfM18AAP inhibition, confirmation. shares compounds with PfM18AAP inh-1. recombinant PfM18AAP, H-Glu-NHMec fluorogenic cleavage. inhibition, % at 7.35 µM. 2,400 compounds, 28% hits. AID 2170;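 active means mean inhibition over replicate wells above the hit cutoff set for the earlier primary screen, cut at about 29% in these data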
CTSL1 confirm: counter-screen for PFM18AAP inhibitors: confirmation of human cathepsin L inhibitors | shares compounds with PfM18AAP inh-1 | purified cathepsin L1, Z-Leu-Arg-MCA fluorescence | inhibition, % at 5.96 µM | 2,400 tested, under 10 active | AID 2178;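 active means average inhibition across replicates above the hit cutoff set in the earlier primary screen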
Target sequence (P07711 whole entry, looked up): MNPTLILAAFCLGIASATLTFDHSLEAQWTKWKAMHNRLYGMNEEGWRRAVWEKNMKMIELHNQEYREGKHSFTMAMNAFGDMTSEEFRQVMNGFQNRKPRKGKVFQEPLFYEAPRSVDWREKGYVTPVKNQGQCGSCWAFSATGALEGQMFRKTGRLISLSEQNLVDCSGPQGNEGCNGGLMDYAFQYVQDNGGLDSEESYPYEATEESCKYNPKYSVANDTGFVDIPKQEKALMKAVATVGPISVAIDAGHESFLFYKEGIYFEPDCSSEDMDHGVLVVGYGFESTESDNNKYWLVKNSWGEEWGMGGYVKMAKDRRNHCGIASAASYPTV
A number is an active result; 0 = inactive; - = not tested or not shown. Hits are enriched below; roughly 2.4% of the tested compounds scored in any of these assays.

SMILES	PfGluPho inh	A3G deaminase	PfM18AAP inh-1	APOBEC3A inh	UBC9 SUMO inh	HKDC1 inhibitor	PfM18AAP inh-2	CTSL1 confirm
COc1cccc(NC(=O)CSc2nnc(-c3ccco3)c(-c3ccco3)n2)c1	0	0	0	0	0	0	-	-
NC(=O)C1CCN(C(=O)c2cccc(S(=O)(=O)N3CCc4ccccc4C3)c2)CC1	0	0	0	0	0	0	-	-
CCc1ccc(NC(=O)NNC(=O)c2ccc3ccccc3c2O)cc1	0	0	29	0	0	0	-	-
COC(=O)C1=C(C(=O)c2ccccc2)C(c2cccs2)n2nnnc2N1 (stereo not given)	0	0	55	0	0	0	0	0
Clc1ccc(C2Nc3cccc4cccc(c34)N2)cc1Cl	0	0	35.8	0	0	0	0	0
O=C1C2Sc3[nH]c(=O)sc3C(c3ccccc3)C2C(=O)N1c1ccc(Cl)cc1 (stereo not given)	0	0	36.1	0	0	0	0	0
CCN1CCN(C(=S)c2ccc(Br)cc2)CC1	0	0	40	0	0	0	0	0
O=c1oc2ccccc2cc1-c1nc2c(s1)CCc1ccccc1-2	0	0	0	0	0	0	-	-
CCC(CC)COC(=O)C1=C(C)NC(=O)NC1c1ccc(N(C)C)cc1 (stereo not given)	0	0	0	0	0	0	-	-
O=C(CCC(=O)N(c1ccccc1)C(C(=O)NC1CCCC1)c1ccncc1)Nc1cccnc1 (stereo not given)	0	0	0	0	0	0	-	-
COc1ccc(CCNC(=O)CCCCCN2C(=O)[C@@H]3Cc4ccccc4CN3C2=O)cc1OC	0	0	0	0	-	0	-	-
COc1ccc(/C=N/OCC(=O)N=Nc2c(O)[nH]c3ccc(Br)cc23)cc1	0	0	0	0	0	0	-	-
Cc1ccc(Cn2c(SCCN3CCCCC3)nc3c2c(=O)[nH]c(=O)n3C)cc1	0	0	38	0	0	0	0	0
C=CCN1CCc2c(cc(O)c(O)c2Cl)C(c2ccccc2)C1 (stereo not given)	0	0	-	0	0	0	-	-
CC(NC(=O)c1ccc(Cl)c(Cl)c1)c1ccc(-c2ccccc2)cc1 (stereo not given)	0	0	0	0	0	0	-	-
NC(=O)N/N=C/c1coc2ccc(O)cc2c1=O	0	0	66.0	0	0	0	56.6	0
COc1cc(/C=C/C(=O)CC(=O)/C=C/c2ccc(O)c(OC)c2)ccc1O	0	0	35	0	0	0	0	0
Oc1ccc(C(=S)N2CCCC2)cc1	0	0	33	0	0	0	0	0
O=C(CNC(=O)c1ccccc1)NCCc1ccc(O)c(O)c1	-	0	84.3	0	0	-	73.0	0
O=C(CCCn1c(SCC(=O)c2ccc(O)c(O)c2)nc2ccccc2c1=O)NCC1CCCO1 (stereo not given)	0	0	53	0	0	0	38	0
COc1ccc2c(c1)CCc1cnc(N)nc1-2	0	0	0	0	0	0	-	-
O=C(NNc1nc2c(F)cccc2s1)c1ccc(F)cc1	0	0	30	0	0	0	-	-
Cc1nc(C)c(C(=O)NNC(=O)Nc2ccc(Cl)cc2)s1	0	0	54.9	0	0	0	0	0
C=CCn1c(-c2c(C)nc3cc(C)ccn23)n[nH]c1=S	0	0	0	0	0	0	-	-
O=C(CO/N=C/c1ccccc1OC(F)F)N1CCc2ccccc21	0	0	0	0	0	0	-	-
SMILES	PfGluPho inh	A3G deaminase	PfM18AAP inh-1	APOBEC3A inh	UBC9 SUMO inh	HKDC1 inhibitor	PfM18AAP inh-2	CTSL1 confirm
COC(=O)CSc1nc2cc(C)ccc2cc1C#N	0	0	0	0	0	0	-	-
NC(=O)NC(=O)C(Nc1ccc(N2CCCCC2)cc1)c1ccccc1 (stereo not given)	0	0	41	0	0	0	0	0
O=C(CN1C(=O)/C(=C/c2ccco2)SC1=S)NC1CCS(=O)(=O)C1 (stereo not given)	0	0	39	0	0	0	0	0
CC1CCCN(S(=O)(=O)c2ccc(NC(=O)C3CCN(C(=O)C(C)(C)C)CC3)cc2)C1 (stereo not given)	0	0	-	0	-	0	-	-
COc1ccc(/C=N/Nc2nc3ccccc3o2)cc1O	0	0	49.8	0	0	0	0	0
Cc1nc2ccc(NC(=O)c3ccccc3)cc2s1	0	0	0	0	0	0	-	-
CC1(C)CC(=O)c2c(oc3cc(O)c(O)cc23)C1	0	0	83	0	0	0	73	0
COc1ccc(-c2nn(-c3ccccc3)cc2/C=N/Nc2cccc(C(=O)O)c2)cc1	0	-	33.0	-	0	0	0	0
Cc1ccc(C(=O)Oc2ccc(Br)cc2C(=S)N2CCOCC2)cc1	0	0	0	0	0	0	-	-
NC(N)=N/N=C/c1ccc(OCc2ccc(Cl)cc2)cc1	0	0	0	0	0	0	-	-
Cc1ccc(C)c(S(=O)(=O)Nc2ccc3sc(C)nc3c2)c1	0	0	0	0	0	0	-	-
NC(=S)NNC(=O)Nc1ccc(Cl)c(Cl)c1	0	0	35.5	0	0	0	0	0
CCCn1c(-c2ccc(F)cc2)n[nH]c1=S	0	0	35.5	0	0	0	0	0
CC1(C)CN(c2cccc(C#N)c2)C1=O	0	0	0	0	0	0	-	-
CC1CN(Cc2nc3c(c(=O)n(C)c(=O)n3C)n2Cc2ccccc2)CC(C)O1 (stereo not given)	0	0	55	0	0	0	0	0
Cc1ncc(CO)c(/C=N/Nc2ccc(C(F)(F)F)cn2)c1O	0	0	47.7	0	0	0	0	0
COc1cc(/C=C(\C#N)C(=O)c2c[nH]c3ccccc23)cc(OC)c1O	0	0	36.2	0	0	0	0	0
CC(=O)C1=C(c2ccccc2)NC(=O)NC1c1ccc(O)c(O)c1 (stereo not given)	0	0	77	0	0	0	71	0
COc1cc(/C=N/Nc2ccc(C(=O)O)cc2)ccc1O	0	0	50	0	0	0	0	0
O=C(N[C@H]1C/C=C\C[C@@H](CC(=O)N(CCO)Cc2ccccc2)C(=O)N[C@H](Cc2c[nH]c3ccccc23)COC1=O)OCC1c2ccccc2-c2ccccc21	0	0	-	0	-	0	-	-
COc1ccc(S(=O)(=O)CC(=O)c2cc3cc(Br)ccc3oc2=O)cc1	0	0	28.8	0	0	0	-	-
O=C(Nc1ccc(NC(=O)C2CC2)cn1)c1ccccc1	0	0	0	0	0	0	-	-
O=C(O)c1cccc(N2C(=O)C3CC=CCC3C2=O)c1 (stereo not given)	0	0	0	0	0	0	-	-
O=C(/C=C/c1ccccc1)n1cnnc1SC/C=C/c1ccccc1	0	0	41	0	0	0	0	0
O=C(O)CCc1ccc(-c2ccccc2)o1	66	0	0	0	0	0	-	-
Oc1ccc(CCNc2c3ccccc3nc3ccccc23)cc1O	0	0	74	0	0	0	64	0
Cc1ccc(NC(=O)c2cc(S(=O)(=O)N3CCC4(CC3)OCCO4)ccc2F)cc1	0	0	0	0	0	0	-	-
Cc1cccc(Cn2ccc(NC(=O)c3cccnc3)n2)c1	0	0	0	0	0	0	-	-
O=C(COc1ccccc1)NCc1n[nH]c(=S)n1-c1ccccc1	0	0	41.7	0	0	0	0	0
NN1C(=O)/C(=C\c2ccco2)SC1=S	0	0	34	0	0	0	0	0
